Measurements: ChEMBL document CHEMBL1799943, “1-(5-Carboxyindol-1-yl)propan-2-one inhibitors of human cytosolic phospholipase A2α: effect of substituents in position 3 of the indole scaffold on inhibitory potency, metabolic stability, solubility, and bioavailability” (J Med Chem, 2010)

Tests used:
[1] = Drug level in C57Bl6 mouse plasma at 100 mg/kg, po after 1 hr by HPLC analysis; type: ADME, organism-based; design: dose 100 mg/kg, route oral
How it was run: (§1)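 Male/female unspecified C57Bl6 mice (n = 3) got a single 100 mg/kg oral gavage dose as a suspension in 1% aqueous methylcellulose (8 μL/g). Blood was drawn at 1 and 2 h and centrifuged at 3000g for 20 min. Plasma was mixed with pH 7.4 PBS and acetonitrile, left 5 min at room temperature and spun at 2000g for 15 min. Supernatant went to reversed-phase C18 HPLC-UV for parent and alcohol metabolite.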

[2] = system: Intestine; assay: Drug level in C57Bl6 mouse intestine assessed per gut at 100 mg/kg, po after 2 hrs by HPLC analysis in presence of Helix pomatia beta-glucuronidase HP2; type: ADME, organism-based; design: dose 100 mg/kg, route oral; settings: in vivo
[3] = Drug level in C57Bl6 mouse plasma at 100 mg/kg, po after 2 hrs by HPLC analysis; type: ADME, organism-based; design: dose 100 mg/kg, route oral; how it was run: as §1
[4] = system: Intestine; assay: Drug level in C57Bl6 mouse intestine assessed as 3-(5-Carboxypentanoyl)-1-[2-hydroxy-3-(4-octylphenoxy)propyl]indole-5-carboxylic acid level assessed per gut at 100 mg/kg, po after 2 hrs by HPLC analysis in presence of Helix pomatia beta-glucuronidase HP2; type: ADME, organism-based; design: dose 100 mg/kg, route oral; settings: in vivo
[5] = Partition coefficient, log P of the compound by reverse phase HPLC analysis; type: physicochemical; settings: octanol/water
How it was run: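 log P estimated from reversed-phase HPLC retention times of each compound's ketone form.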

[6] = Metabolic stability in rat liver microsomes assessed as compound remaining after 30 mins by UV-reverse phase HPLC analysis; type: ADME, Microsome; settings: read-out: Stability
[7] = system: Plasma; assay: Drug level in C57Bl6 mouse plasma assessed as 3-(5-carboxypentanoyl)-1-(2-hydroxy-3-(4-octylphenoxy)propyl)-1H-indole-5-carboxylic acid at 100 mg/kg, po after 1 hr by HPLC analysis; type: ADME, organism-based; design: dose 100 mg/kg, route oral; settings: in vivo; how it was run: as §1
[8] = Drug level in C57Bl6 mouse intestine assessed per gut at 100 mg/kg, po after 2 hrs by HPLC analysis; type: ADME, organism-based; design: dose 100 mg/kg, route oral; settings: read-out: Drug uptake
How it was run: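 Whole intestines were taken from C57Bl6 mice (n = 3) 2 h after 100 mg/kg oral gavage in 1% methylcellulose. Each was minced, homogenized at 0 °C in pH 7.4 PBS and extracted with acetonitrile. Pellet washes with PBS/acetonitrile 1:1 were pooled, made up to volume, centrifuged and filtered. Parent and alcohol metabolite per whole gut were quantified by reversed-phase HPLC-UV.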

[9] = system: Plasma; assay: Drug level in C57Bl6 mouse plasma assessed as 3-(5-carboxypentanoyl)-1-(2-hydroxy-3-(4-octylphenoxy)propyl)-1H-indole-5-carboxylic acid at 100 mg/kg, po after 2 hrs by HPLC analysis; type: ADME, organism-based; design: dose 100 mg/kg, route oral; settings: in vivo; how it was run: as §1
[10] = Drug level in C57Bl6 mouse bile at 100 mg/kg, po after 2 hrs by HPLC analysis; type: ADME, organism-based; design: dose 100 mg/kg, route oral; settings: read-out: Drug uptake
How it was run: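 Mice (C57Bl6, n = 3) were dosed orally by gavage at 100 mg/kg in 1% methylcellulose and killed 2 h later for bile collection. For direct measurement, bile was diluted in pH 7.4 PBS with equal acetonitrile. Alternatively, bile in pH 5.5 PBS was digested with Helix pomatia β-glucuronidase HP-2 at 60 °C for 1 h, then acetonitrile was added. Both were centrifuged at 2000g and analysed by reversed-phase HPLC-UV.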

[11] = system: Intestine; assay: Drug level in C57Bl6 mouse intestine assessed as 3-(5-carboxypentanoyl)-1-(2-hydroxy-3-(4-octylphenoxy)propyl)-1H-indole-5-carboxylic acid per gut at 100 mg/kg, po after 2 hrs by HPLC analysis; type: ADME, organism-based; design: dose 100 mg/kg, route oral; settings: in vivo
How it was run: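 Whole intestine removed 2 h after a single 100 mg/kg gavage (1% methylcellulose suspension) in C57Bl6 mice (n = 3). Tissue minced and homogenised in PBS pH 7.4 at 0 °C, then extracted with acetonitrile with repeated PBS/acetonitrile 1:1 washes, spun 2000g at 4 °C. Pooled extract made up to volume and analysed by reversed-phase HPLC-UV. Amount per gut, mean ± SD.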

[12] = Drug level in C57Bl6 mouse bile assessed as 3-(5-carboxypentanoyl)-1-(2-hydroxy-3-(4-octylphenoxy)propyl)-1H-indole-5-carboxylic acid at 100 mg/kg, po after 2 hrs by HPLC analysis; type: ADME, organism-based; design: dose 100 mg/kg, route oral; settings: in vivo
[13] = Drug level in C57Bl6 mouse bile assessed as 3-(5-carboxypentanoyl)-1-(2-hydroxy-3-(4-octylphenoxy)propyl)-1H-indole-5-carboxylic acid at 100 mg/kg, po after 2 hrs by HPLC analysis in presence of Helix pomatia beta-glucuronidase HP2; type: ADME, organism-based; design: dose 100 mg/kg, route oral; settings: in vivo
How it was run: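 C57Bl6 mice (n = 3) were gavaged once with 100 mg/kg suspended in 1% aqueous methylcellulose, and bile was taken at 2 h. Bile in PBS pH 5.5 was treated with Helix pomatia β-glucuronidase HP-2 at 60 °C for 1 h to cleave glucuronides. Acetonitrile was then added, samples were left 5 min, spun 2000g for 15 min, and analysed by reversed-phase HPLC-UV. Mean ± SD.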

[14] = Drug level in rat plasma at 100 mg/kg, po after 4 hrs by HPLC analysis; type: ADME, organism-based; design: dose 100 mg/kg, route oral
[15] = Drug level in C57Bl6 mouse plasma at 10 mg/kg, po after 2 hrs by HPLC analysis; type: ADME, organism-based; design: dose 10 mg/kg, route oral
[16] = Drug level in C57Bl6 mouse plasma at 10 mg/kg, po after 1 hr by HPLC analysis; type: ADME, organism-based; design: dose 10 mg/kg, route oral

## CC(C)C(=O)c1cn(CC(=O)COc2ccc(Oc3ccccc3)cc2)c2ccc(C(=O)O)cc12
[1]
  concentration at 1 h: < 5000 ng/mL
[2]
  Drug uptake: 404 µg
[3]
  concentration at 2 h: < 1000 ng/mL
[4]
  Drug uptake: 875 µg

## CCCCCCCCc1ccc(OCC(=O)Cn2cc(-c3nc(C)no3)c3cc(C(=O)O)ccc32)cc1
[5]
  logP: 6.3
[6]
  remaining at 0.5 h: 81%

## CCCCCCCCc1ccc(OCC(=O)Cn2cc(C(=O)CCC)c3cc(C(=O)O)ccc32)cc1
[5]
  logP: 6.7

## CCCCCCCCc1ccc(OCC(=O)Cn2cc(C(=O)CCCCC)c3cc(C(=O)O)ccc32)cc1
[5]
  logP: > 7

## CCCCCCCCc1ccc(OCC(=O)Cn2cc(C(=O)C(C)(C)C)c3cc(C(=O)O)ccc32)cc1
[5]
  logP: > 7
[6]
  remaining at 0.5 h: 93%

## CCCCCCCCc1ccc(OCC(=O)Cn2cc(C(=O)c3ccccc3)c3cc(C(=O)O)ccc32)cc1
[5]
  logP: 6.9
[6]
  remaining at 0.5 h: 95%

## CCCCCCCCc1ccc(OCC(=O)Cn2cc(CC)c3cc(C(=O)O)ccc32)cc1
[5]
  logP: > 7
[6]
  remaining at 0.5 h: 84%

## CCCCCCCCc1ccc(OCC(=O)Cn2cc(CCCC)c3cc(C(=O)O)ccc32)cc1
[5]
  logP: > 7
[6]
  remaining at 0.5 h: 82%

## CCCCCCCCc1ccc(OCC(=O)Cn2cc(CCCCCC)c3cc(C(=O)O)ccc32)cc1
[5]
  logP: > 7
[6]
  remaining at 0.5 h: 94%

## CCCCCCCCc1ccc(OCC(=O)Cn2cc(C(=O)CCC(=O)O)c3cc(C(=O)O)ccc32)cc1
[5]
  logP: 5.1

## CCCCCCCCc1ccc(OCC(=O)Cn2cc(C(=O)CCCC(=O)O)c3cc(C(=O)O)ccc32)cc1
[5]
  logP: 5.2
[6]
  remaining at 0.5 h: 95%

## CCCCCCCCc1ccc(OCC(=O)Cn2cc(C(=O)CCCCC(=O)O)c3cc(C(=O)O)ccc32)cc1
[5]
  logP: 5.3
[1]
  concentration at 1 h: < 200 ng/mL
[7]
  Cp: < 0.1 µg/mL
[3]
  concentration at 2 h: < 200 ng/mL
[8]
  concentration at 2 h: 870 µg/mL
[9]
  Cp: < 0.1 µg/mL
[10]
  concentration at 2 h: 6000 ng/mL

## CCCCCCCCc1ccc(OCC(=O)Cn2cc(C(=O)c3cccc(C(=O)O)c3)c3cc(C(=O)O)ccc32)cc1
[5]
  logP: 5.7
[6]
  remaining at 0.5 h: 87%

## CCCCCCCCc1ccc(OCC(=O)Cn2cc(C(=O)c3ccc(C(=O)O)cc3)c3cc(C(=O)O)ccc32)cc1
[5]
  logP: 5.6
[6]
  remaining at 0.5 h: 87%

## CCCCCCCCc1ccc(OCC(=O)Cn2cc(C(=O)C(F)(F)F)c3cc(C(=O)O)ccc32)cc1
[5]
  logP: > 7
[6]
  remaining at 0.5 h: 87%

## O=C(O)CCCCC(=O)c1cn(CC(=O)COc2ccc(Oc3ccccc3)cc2)c2ccc(C(=O)O)cc12
[5]
  logP: 2.1
[6]
  remaining at 0.5 h: 24%

## Cc1noc(-c2cn(CC(=O)COc3ccc(Oc4ccccc4)cc3)c3ccc(C(=O)O)cc23)n1
[5]
  logP: 3.1
[6]
  remaining at 0.5 h: 8%

## CCCCCCCCc1ccc(OCC(O)Cn2cc(C(=O)CCCCC(=O)O)c3cc(C(=O)O)ccc32)cc1 (centres undefined)
[11]
  Drug uptake: 14 µg/mL
[12]
  Drug uptake: < 1 µg/mL
[13]
  Drug uptake: 33 µg/mL

## CCCCCCCCCCCC(=O)c1c(C(=O)O)n(CCOc2ccc(CC(=O)O)cc2)c2ccccc12
[14]
  concentration at 4 h: 100 µg/mL

## COc1ccc2c(c1)c(CC(=O)O)c(C)n2C(=O)c1ccc(Cl)cc1 [INDOMETHACIN]
[15]
  concentration at 2 h: 34000 ng/mL
[16]
  concentration at 1 h: 42000 ng/mL
